# Reference: BindingDB's records for doi:10.1016/j.ejmech.2013.06.039 (University of Salerno, 2013)
# Columns and labels:
# [1] = target: T1, Polyunsaturated fatty acid 5-lipoxygenase (Homo sapiens, UniProt P09917); test: Inhibition of human recombinant 5-LO expressed in Escherichia coli BL21 using arachidonic acid as substrate after 10 mins
# T1 sequence (P09917 whole entry): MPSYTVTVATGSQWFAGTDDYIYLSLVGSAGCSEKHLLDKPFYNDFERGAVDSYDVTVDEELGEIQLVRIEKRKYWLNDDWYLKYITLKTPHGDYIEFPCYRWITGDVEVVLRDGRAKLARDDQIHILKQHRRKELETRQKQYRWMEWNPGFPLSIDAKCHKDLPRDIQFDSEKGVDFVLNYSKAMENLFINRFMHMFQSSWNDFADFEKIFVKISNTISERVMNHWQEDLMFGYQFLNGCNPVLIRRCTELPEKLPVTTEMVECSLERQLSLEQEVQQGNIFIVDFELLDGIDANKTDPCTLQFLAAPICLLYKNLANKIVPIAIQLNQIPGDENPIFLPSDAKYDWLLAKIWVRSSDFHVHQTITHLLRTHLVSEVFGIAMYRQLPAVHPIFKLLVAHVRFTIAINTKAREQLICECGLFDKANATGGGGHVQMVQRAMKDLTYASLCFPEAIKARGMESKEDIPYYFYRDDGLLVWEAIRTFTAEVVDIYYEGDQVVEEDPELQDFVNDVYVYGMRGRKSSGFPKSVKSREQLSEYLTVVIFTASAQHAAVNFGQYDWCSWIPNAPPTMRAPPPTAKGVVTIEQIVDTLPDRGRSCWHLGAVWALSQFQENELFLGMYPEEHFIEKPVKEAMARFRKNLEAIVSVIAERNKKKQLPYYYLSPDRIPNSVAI
# Procedure, shortened: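 Purified 5-LO was diluted in PBS/EDTA and pre-incubated with compound for 5–10 min at 4 °C, then pre-warmed for 30 s at 37 °C. The reaction was started with 2 mM CaCl₂ plus AA, run 10 min at 37 °C and stopped with ice-cold methanol. Products were analysed by HPLC.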
# [2] = target: T1, Polyunsaturated fatty acid 5-lipoxygenase; test: Inhibition of 5-LO in human PMNL using arachidonic acid as substrate preincubated for 15 mins
# Procedure, shortened: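 PMNL were isolated from buffy coats by dextran sedimentation, Nycoprep centrifugation and hypotonic lysis of erythrocytes, then resuspended in PBS pH 7.4 with 1 mg/mL glucose and 1 mM CaCl₂. Cells were pre-incubated with compound for 15 min at 37 °C, then stimulated with A23187 plus AA for 10 min at 37 °C. 15-LO comes from eosinophils and 12-LO from adhering platelets in the preparation. After methanol/HCl stop and PGB₁ addition, metabolites were extracted and quantified by HPLC. Mean ± S.E.M., n = 3–4.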
Structure (SMILES),IC50 [1],IC50 [2]
O=C1C=C(Cc2ccccc2)C(=O)CC1=O,> 10 µM,> 10 µM
O=C1CC(=O)C(=O)C(CC2CCCCC2)C1=O,> 10 µM,> 10 µM
COC1=CC(=O)C(=O)C(Cc2ccc3ccccc3c2)C1=O (stereo not drawn),> 10 µM,> 10 µM
COC1=CC(=O)C(=O)C(Cc2ccccc2)C1=O (stereo not drawn),> 10 µM,> 10 µM
